Measured values from publication PMC9722229 (European journal of pharmacology, 2019).
Like-named read-outs stand apart in the source and are kept apart here.

Assays:
[1] = test system: conditioned fear behavior; assay: Single prolonged stress; type: in vivo, rat; details: SPS rats, D-578 10 mg/kg, paroxetine 5 mg/kg; for Freezing behavior during the extinction retention session (SPS-induced deficit) / Freezing behavior during the extinction session (SPS-induced deficit): i.p. 90 min prior to each session; for Shock reactivity during acquisition compared to the control group: i.p., five 1 mA shocks
[2] = target: DAT (Rattus norvegicus, UniProt P23977); assay: Inhibition of [3H]DA uptake in rat striatum synaptosomes; type: biochemical
[3] = target: SERT (Rattus norvegicus, UniProt P31652); assay: Inhibition of [3H]5-HT uptake in rat cerebral cortex synaptosomes; type: biochemical
[4] = target: cloned human DAT (Homo sapiens, UniProt Q01959); assay: Inhibition of [3H]DA uptake in HEK 293 cells expressing cloned human transporter; type: cell-based
[5] = target: cloned human SERT (Homo sapiens, UniProt P31645); type: cell-based
[6] = target: cloned human NET (Homo sapiens, UniProt P23975); assay: cell-based; type: cell-based
Chain of cloned human NET (P23975 whole entry): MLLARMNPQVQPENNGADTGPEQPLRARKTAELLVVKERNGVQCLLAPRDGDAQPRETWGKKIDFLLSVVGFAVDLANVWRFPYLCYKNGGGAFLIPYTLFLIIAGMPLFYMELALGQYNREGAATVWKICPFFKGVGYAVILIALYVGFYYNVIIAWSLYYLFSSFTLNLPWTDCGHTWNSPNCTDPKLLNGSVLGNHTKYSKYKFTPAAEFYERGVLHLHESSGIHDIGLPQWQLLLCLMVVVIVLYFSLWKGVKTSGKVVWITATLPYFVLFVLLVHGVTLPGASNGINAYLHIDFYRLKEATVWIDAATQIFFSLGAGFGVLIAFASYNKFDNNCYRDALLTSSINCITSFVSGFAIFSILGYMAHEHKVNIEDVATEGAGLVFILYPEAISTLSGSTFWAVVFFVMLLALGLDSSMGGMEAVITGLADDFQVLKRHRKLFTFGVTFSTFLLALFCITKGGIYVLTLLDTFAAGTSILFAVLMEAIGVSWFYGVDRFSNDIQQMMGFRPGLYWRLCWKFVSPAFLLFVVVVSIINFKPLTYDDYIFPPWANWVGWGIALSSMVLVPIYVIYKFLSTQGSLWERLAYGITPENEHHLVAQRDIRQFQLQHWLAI

[7] = target: D1 (Homo sapiens, UniProt P21728); assay: NIMH PDSP receptor binding assay; details: read-out: % Inhibition of Binding at 10 μM D-578
[8] = target: D2 (Homo sapiens, UniProt P14416); assay: NIMH PDSP receptor binding assay
Chain of D2 (P14416 whole entry): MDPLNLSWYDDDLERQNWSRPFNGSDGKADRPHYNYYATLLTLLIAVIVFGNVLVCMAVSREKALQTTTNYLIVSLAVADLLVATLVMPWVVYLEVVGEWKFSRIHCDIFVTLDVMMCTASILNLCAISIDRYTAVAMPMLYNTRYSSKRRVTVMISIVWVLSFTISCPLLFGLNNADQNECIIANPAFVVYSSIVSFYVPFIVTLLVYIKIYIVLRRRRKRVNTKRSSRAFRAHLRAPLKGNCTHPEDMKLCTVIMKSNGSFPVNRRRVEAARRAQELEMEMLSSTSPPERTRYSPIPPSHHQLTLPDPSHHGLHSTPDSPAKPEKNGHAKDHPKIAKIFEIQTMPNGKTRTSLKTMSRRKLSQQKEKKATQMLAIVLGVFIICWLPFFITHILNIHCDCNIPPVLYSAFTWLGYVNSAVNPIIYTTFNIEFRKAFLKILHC

[9] = target: D3 (Homo sapiens, UniProt P35462); assay: NIMH PDSP receptor binding assay
[10] = target: D4 (Homo sapiens, UniProt P21917); assay: NIMH PDSP receptor binding assay; details: read-out: % Inhibition of Binding at 10 μM D-578
[11] = target: D5 (Homo sapiens, UniProt P21918); assay: NIMH PDSP receptor binding assay; details: read-out: % Inhibition of Binding at 10 μM D-578
[12] = target: 5HT1a (Homo sapiens, UniProt P08908); assay: NIMH PDSP receptor binding assay; details: read-out: % Inhibition of Binding at 10 μM D-578
[13] = target: 5HT1b (Homo sapiens, UniProt P28222); assay: NIMH PDSP receptor binding assay; details: read-out: % Inhibition of Binding at 10 μM D-578
[14] = target: 5HT1d (Homo sapiens, UniProt P28221); assay: NIMH PDSP receptor binding assay
[15] = target: 5HT2a (Homo sapiens, UniProt P28223); assay: NIMH PDSP receptor binding assay
[16] = target: 5HT2b (Homo sapiens, UniProt P41595); assay: NIMH PDSP receptor binding assay
Chain of 5HT2b (P41595 whole entry): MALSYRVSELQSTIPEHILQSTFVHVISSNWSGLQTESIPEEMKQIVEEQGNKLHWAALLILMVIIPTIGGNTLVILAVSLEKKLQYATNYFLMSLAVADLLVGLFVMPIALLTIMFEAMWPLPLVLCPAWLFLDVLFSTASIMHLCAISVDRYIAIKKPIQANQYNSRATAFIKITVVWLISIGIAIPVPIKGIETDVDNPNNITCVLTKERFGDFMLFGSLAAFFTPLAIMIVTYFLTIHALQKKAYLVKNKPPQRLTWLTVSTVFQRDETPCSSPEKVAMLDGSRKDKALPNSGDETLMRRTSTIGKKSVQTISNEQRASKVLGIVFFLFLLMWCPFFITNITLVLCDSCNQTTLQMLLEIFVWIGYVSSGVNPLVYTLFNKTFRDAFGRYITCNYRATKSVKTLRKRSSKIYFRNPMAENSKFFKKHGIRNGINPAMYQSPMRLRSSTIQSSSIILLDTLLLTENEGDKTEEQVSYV

[17] = target: 5HT2c (Homo sapiens, UniProt P28335); assay: NIMH PDSP receptor binding assay
[18] = target: 5HT3 (Homo sapiens, UniProt P46098); assay: NIMH PDSP receptor binding assay; details: read-out: % Inhibition of Binding at 10 μM D-578
[19] = target: 5HT5a (Homo sapiens, UniProt P47898); assay: NIMH PDSP receptor binding assay; details: read-out: % Inhibition of Binding at 10 μM D-578
[20] = target: 5HT6 (Homo sapiens, UniProt P50406); assay: NIMH PDSP receptor binding assay; details: read-out: % Inhibition of Binding at 10 μM D-578
[21] = target: 5HT7 (Homo sapiens, UniProt P34969); assay: NIMH PDSP receptor binding assay; details: read-out: % Inhibition of Binding at 10 μM D-578
[22] = test system: GABA A; assay: NIMH PDSP receptor binding assay; details: [3H]Muscimol, mean of 4 determinations
[23] = target: Alpha1A (Homo sapiens, UniProt P35348); assay: NIMH PDSP receptor binding assay; details: read-out: % Inhibition of Binding at 10 μM D-578
[24] = target: Alpha1B (Homo sapiens, UniProt P35368); assay: NIMH PDSP receptor binding assay; details: read-out: % Inhibition of Binding at 10 μM D-578
[25] = target: Alpha1D (Homo sapiens, UniProt P25100); assay: NIMH PDSP receptor binding assay; details: read-out: % Inhibition of Binding at 10 μM D-578
[26] = target: Alpha2A (Homo sapiens, UniProt P08913); assay: NIMH PDSP receptor binding assay; details: read-out: % Inhibition of Binding at 10 μM D-578
[27] = target: Alpha2B (Homo sapiens, UniProt P18089); assay: NIMH PDSP receptor binding assay; details: read-out: % Inhibition of Binding at 10 μM D-578
[28] = target: Alpha2C (Homo sapiens, UniProt P18825); assay: NIMH PDSP receptor binding assay
Chain of Alpha2C (P18825 whole entry): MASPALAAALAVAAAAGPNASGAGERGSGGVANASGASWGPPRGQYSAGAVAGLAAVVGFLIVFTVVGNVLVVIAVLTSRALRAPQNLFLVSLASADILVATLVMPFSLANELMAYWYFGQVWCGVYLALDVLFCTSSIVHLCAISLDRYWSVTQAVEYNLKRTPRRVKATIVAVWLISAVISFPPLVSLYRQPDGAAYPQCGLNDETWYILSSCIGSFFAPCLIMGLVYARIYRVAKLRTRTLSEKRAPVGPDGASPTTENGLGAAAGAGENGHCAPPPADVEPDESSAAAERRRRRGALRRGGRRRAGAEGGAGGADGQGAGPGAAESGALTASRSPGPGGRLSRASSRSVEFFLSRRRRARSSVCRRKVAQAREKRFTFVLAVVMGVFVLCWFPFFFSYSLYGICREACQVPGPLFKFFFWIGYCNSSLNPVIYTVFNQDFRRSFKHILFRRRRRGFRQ

[29] = target: Beta1 (Homo sapiens, UniProt P08588); assay: NIMH PDSP receptor binding assay; details: read-out: % Inhibition of Binding at 10 μM D-578
[30] = target: Beta2 (Homo sapiens, UniProt P07550); assay: NIMH PDSP receptor binding assay
Chain of Beta2 (P07550 whole entry): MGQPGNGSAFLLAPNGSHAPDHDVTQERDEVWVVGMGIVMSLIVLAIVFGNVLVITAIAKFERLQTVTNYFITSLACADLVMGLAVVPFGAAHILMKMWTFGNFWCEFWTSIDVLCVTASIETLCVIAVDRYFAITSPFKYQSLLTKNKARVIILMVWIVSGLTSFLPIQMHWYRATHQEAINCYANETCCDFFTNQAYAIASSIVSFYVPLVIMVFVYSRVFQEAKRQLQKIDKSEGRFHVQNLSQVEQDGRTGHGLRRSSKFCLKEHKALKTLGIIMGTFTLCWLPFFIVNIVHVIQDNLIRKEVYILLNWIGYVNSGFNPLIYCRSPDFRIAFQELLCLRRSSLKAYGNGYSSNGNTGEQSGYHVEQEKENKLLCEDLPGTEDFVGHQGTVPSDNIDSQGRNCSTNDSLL

[31] = target: Beta3 (Homo sapiens, UniProt P13945); assay: NIMH PDSP receptor binding assay
[32] = test system: BZP Rat Brain Site; assay: NIMH PDSP receptor binding assay; details: 3H-Flunitrazepam, mean of 4 determinations
[33] = target: δ-opioid (Homo sapiens, UniProt P41143); assay: NIMH PDSP receptor binding assay; details: read-out: % Inhibition of Binding at 10 μM D-578
[34] = target: κ-opioid (Homo sapiens, UniProt P41145); assay: NIMH PDSP receptor binding assay
[35] = target: H1 (Homo sapiens, UniProt P35367); assay: NIMH PDSP receptor binding assay; details: read-out: % Inhibition of Binding at 10 μM D-578
[36] = target: H2 (Homo sapiens, UniProt P25021); assay: NIMH PDSP receptor binding assay
Chain of H2 (P25021 whole entry): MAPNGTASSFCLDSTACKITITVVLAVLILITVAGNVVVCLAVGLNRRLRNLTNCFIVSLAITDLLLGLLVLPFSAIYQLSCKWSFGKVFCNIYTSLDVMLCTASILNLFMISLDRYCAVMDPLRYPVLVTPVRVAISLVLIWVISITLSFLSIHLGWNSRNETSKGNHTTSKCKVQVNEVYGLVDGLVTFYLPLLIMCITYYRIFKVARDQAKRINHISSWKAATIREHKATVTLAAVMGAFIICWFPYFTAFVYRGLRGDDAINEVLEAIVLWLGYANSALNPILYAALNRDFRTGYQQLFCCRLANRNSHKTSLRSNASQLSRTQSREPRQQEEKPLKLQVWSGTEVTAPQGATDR

[37] = target: H3 (Homo sapiens, UniProt Q9Y5N1); assay: NIMH PDSP receptor binding assay; details: read-out: % Inhibition of Binding at 10 μM D-578
[38] = target: H4 (Homo sapiens, UniProt Q9H3N8); assay: NIMH PDSP receptor binding assay; details: read-out: % Inhibition of Binding at 10 μM D-578
[39] = target: μ-Opioid (Homo sapiens, UniProt P35372); assay: NIMH PDSP receptor binding assay; details: read-out: % Inhibition of Binding at 10 μM D-578
[40] = target: M1 (Homo sapiens, UniProt P11229); assay: biochemical; details: read-out: % Inhibition of Binding at 10 μM D-578
[41] = target: M2 (Homo sapiens, UniProt P08172); assay: biochemical; details: read-out: % Inhibition of Binding at 10 μM D-578
[42] = target: M3 (Homo sapiens, UniProt P20309); assay: biochemical; details: read-out: % Inhibition of Binding at 10 μM D-578
[43] = target: M4 (Homo sapiens, UniProt P08173); assay: biochemical; type: binding
Chain of M4 (P08173 whole entry): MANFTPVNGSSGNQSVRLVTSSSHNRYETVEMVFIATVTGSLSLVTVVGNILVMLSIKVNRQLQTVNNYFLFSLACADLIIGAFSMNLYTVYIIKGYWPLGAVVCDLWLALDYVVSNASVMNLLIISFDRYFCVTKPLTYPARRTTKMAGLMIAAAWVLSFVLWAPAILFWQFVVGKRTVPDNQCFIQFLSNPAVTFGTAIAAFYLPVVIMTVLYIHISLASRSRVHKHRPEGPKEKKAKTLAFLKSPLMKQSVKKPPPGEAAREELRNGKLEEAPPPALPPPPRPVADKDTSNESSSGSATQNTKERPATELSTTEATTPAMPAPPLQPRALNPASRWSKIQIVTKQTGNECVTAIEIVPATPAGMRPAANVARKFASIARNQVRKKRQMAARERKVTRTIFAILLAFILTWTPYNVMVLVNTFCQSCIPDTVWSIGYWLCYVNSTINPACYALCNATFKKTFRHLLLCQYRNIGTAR

[44] = target: M5 (Homo sapiens, UniProt P08912); assay: biochemical; type: binding
Chain of M5 (P08912 whole entry): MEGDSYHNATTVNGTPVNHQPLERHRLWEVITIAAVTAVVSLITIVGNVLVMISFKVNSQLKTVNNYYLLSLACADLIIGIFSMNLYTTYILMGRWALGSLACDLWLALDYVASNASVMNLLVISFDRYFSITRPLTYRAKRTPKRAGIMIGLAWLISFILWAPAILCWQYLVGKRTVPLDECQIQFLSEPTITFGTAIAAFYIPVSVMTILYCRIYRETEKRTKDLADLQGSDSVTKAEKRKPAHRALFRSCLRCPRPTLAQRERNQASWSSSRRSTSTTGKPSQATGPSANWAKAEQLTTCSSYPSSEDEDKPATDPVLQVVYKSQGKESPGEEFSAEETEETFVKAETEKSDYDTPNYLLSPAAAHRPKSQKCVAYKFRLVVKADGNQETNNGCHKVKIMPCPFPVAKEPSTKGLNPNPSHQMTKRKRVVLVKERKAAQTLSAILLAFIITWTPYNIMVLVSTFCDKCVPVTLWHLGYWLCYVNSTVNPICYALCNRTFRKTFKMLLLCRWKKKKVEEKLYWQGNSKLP

[45] = target: PBR (Rattus norvegicus, UniProt P16257); assay: NIMH PDSP receptor binding assay; details: read-out: % Inhibition of Binding at 10 μM D-578
[46] = target: mGlur5 (Rattus norvegicus, UniProt P31424); assay: NIMH PDSP receptor binding assay; details: read-out: % Inhibition of Binding at 10 μM D-578
[47] = target: Oxytocin (Homo sapiens, UniProt P30559); assay: NIMH PDSP receptor binding assay
[48] = target: V1A (Homo sapiens, UniProt P37288); assay: NIMH PDSP receptor binding assay; details: read-out: % Inhibition of Binding at 10 μM D-578
[49] = target: V1B (Homo sapiens, UniProt P47901); assay: NIMH PDSP receptor binding assay; details: read-out: % Inhibition of Binding at 10 μM D-578
[50] = target: V2 (Homo sapiens, UniProt P30518); assay: NIMH PDSP receptor binding assay; details: read-out: % Inhibition of Binding at 10 μM D-578
[51] = test system: immobility in the forced swimming test; assay: Forced swimming test in rats after oral administration; type: in vivo, rat; details: for Immobility in the rat forced swimming test compared to vehicle: sub-chronic, 1 h before test, mesylate salt
In short: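 Male Sprague-Dawley rats (200-225 g), naive, used once, were given a Porsolt two-session test. The pretest was a 15 min swim and the test a 5 min swim 24 h later, in a 24.5 × 35.5 cm cylinder with 22 cm water at 24-25 °C. Mesylate salt in 3% β-hydroxypropyl cyclodextrin/saline was given p.o. 15 min after pretest and 1 h before test. Blinded video scoring of immobility; one-way ANOVA.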

[52] = test system: locomotor activity; assay: Locomotor activity test; type: in vivo, rat; details: 25 mg/kg oral, rats, up to 120 min
In short: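 Sprague-Dawley rats were acclimated for 1 h in automated activity chambers, then dosed by oral gavage with test compound (25 mg/kg) or vehicle. Distance travelled was recorded for 2 h after dosing, matching the forced-swim timing. n = 4-7 rats/group.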

[53] = Oral absorption and brain penetration; type: in vivo; details: unpublished data
[54] = target: hERG channel (Homo sapiens, UniProt Q12809)
Chain of hERG channel (Q12809 whole entry): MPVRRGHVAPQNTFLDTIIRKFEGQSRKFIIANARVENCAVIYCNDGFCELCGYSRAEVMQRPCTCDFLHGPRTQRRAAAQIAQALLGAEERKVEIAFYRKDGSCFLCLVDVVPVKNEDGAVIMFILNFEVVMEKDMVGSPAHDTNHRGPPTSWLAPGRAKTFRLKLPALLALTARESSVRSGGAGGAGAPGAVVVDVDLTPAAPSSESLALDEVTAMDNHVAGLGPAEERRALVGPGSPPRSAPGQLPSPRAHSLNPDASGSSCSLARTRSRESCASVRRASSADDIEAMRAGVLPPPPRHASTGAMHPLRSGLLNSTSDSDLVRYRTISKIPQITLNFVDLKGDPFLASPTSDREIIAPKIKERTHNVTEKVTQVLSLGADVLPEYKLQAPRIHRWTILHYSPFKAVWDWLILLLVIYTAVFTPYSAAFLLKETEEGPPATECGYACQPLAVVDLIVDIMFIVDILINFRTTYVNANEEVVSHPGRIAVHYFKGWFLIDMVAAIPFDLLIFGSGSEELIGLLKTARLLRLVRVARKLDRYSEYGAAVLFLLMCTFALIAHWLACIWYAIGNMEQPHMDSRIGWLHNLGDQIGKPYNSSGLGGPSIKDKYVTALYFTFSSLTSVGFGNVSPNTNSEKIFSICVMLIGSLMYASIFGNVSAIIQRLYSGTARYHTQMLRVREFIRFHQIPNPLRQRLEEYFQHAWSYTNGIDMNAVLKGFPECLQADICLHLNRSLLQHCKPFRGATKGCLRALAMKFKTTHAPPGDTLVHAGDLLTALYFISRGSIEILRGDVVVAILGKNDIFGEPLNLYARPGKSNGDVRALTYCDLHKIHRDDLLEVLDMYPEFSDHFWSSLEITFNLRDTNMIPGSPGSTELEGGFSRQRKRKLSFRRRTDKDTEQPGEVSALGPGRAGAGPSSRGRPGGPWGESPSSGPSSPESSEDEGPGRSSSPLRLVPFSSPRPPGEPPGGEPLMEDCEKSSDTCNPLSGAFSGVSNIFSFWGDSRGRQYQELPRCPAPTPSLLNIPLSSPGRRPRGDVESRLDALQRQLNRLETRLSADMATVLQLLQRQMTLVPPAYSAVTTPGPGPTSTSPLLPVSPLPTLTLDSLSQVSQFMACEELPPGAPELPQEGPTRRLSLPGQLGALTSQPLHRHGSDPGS

[55] = read-out: % Inhibition of Binding at 10 μM D-578

Fc1ccc([C@@H]2CCNC[C@H]2COc2ccc3c(c2)OCO3)cc1 [paroxetine, reference compound]
Freezing behavior during the extinction retention session (SPS-induced deficit) [1]: did not reverse
Freezing behavior during the extinction session (SPS-induced deficit) [1]: did not reverse
Shock reactivity during acquisition compared to the control group [1]: no effect

Nc1nc2ccc(CN[C@@H]3CO[C@H](C(c4ccc(F)cc4)c4ccc(F)cc4)C[C@H]3O)cc2s1 [D-578, (2S,4R,5R)-5-(((2-aminobenzo[d]thiazol-6-yl)methyl)amino)-2-(bis(4-fluorophenyl)methyl)tetrahydro-2H-pyran-4-ol]
Ki [2]: 16.2 ± 2 nM
Ki [3]: 16.2 ± 1.5 nM
Ki [4]: 29.6 ± 6.95 nM
Ki [5]: 20.6 ± 3.8 nM
Ki [6]: 6.1 ± 1.14 nM
Times more potent at NET compared to DAT and SERT ([6]; cloned human transporters): 3-4 times
inhibition at 10 µM [7]: 11%
Ki [8]: 773 nM
inhibition at 10 µM [8, 55]: 62.3%
Ki [9]: 2610 nM
inhibition at 10 µM [9, 55]: 56.4%
inhibition at 10 µM [10]: 20.9%
inhibition at 10 µM [11]: 37.4%
inhibition at 10 µM [12]: 19.9%
inhibition at 10 µM [13]: 13.6%
Ki [14]: 702 nM
inhibition at 10 µM [14, 55]: 72%
Ki [15]: 1640 nM
inhibition at 10 µM [15, 55]: 62.5%
Ki [16]: 425 nM
inhibition at 10 µM [16, 55]: 80.3%
Ki [17]: 73 nM
inhibition at 10 µM [17, 55]: 96.3%
inhibition at 10 µM [18]: 8.5%
inhibition at 10 µM [19]: 35.2%
inhibition at 10 µM [20]: 12.8%
inhibition at 10 µM [21]: 28.9%
% Inhibition of Binding at 10 μM D-578 [22]: 2.3%
inhibition at 10 µM [23]: 18.6%
inhibition at 10 µM [24]: 38.3%
inhibition at 10 µM [25]: 24.7%
inhibition at 10 µM [26]: 22.6%
inhibition at 10 µM [27]: 6.3%
Ki [28]: 2010 nM
inhibition at 10 µM [28, 55]: 72%
inhibition at 10 µM [29]: 45.6%
Ki [30]: > 10 µM
inhibition at 10 µM [30, 55]: 59.4%
Ki [31]: 2700 nM
inhibition at 10 µM [31, 55]: 59.8%
% Inhibition of Binding at 10 μM D-578 [32]: 28.8%
inhibition at 10 µM [33]: 24.1%
Ki [34]: 1390 nM
inhibition at 10 µM [34, 55]: 68.9%
inhibition at 10 µM [35]: 11%
Ki [36]: 42 nM
inhibition at 10 µM [36, 55]: 94.1%
inhibition at 10 µM [37]: 19.6%
inhibition at 10 µM [38]: 2.4%
inhibition at 10 µM [39]: 11.7%
inhibition at 10 µM [40]: 97.2%
inhibition at 10 µM [41]: 20.9%
inhibition at 10 µM [42]: 7.5%
Ki [43]: > 10 µM
inhibition at 10 µM [43, 55]: 55%
Ki [44]: > 10 µM
inhibition at 10 µM [44, 55]: 84.4%
inhibition at 10 µM [45]: 10.6%
inhibition at 10 µM [46]: 52.8%
Ki [47]: > 10 µM
inhibition at 10 µM [47, 55]: 53.1%
inhibition at 10 µM [48]: 44.6%
inhibition at 10 µM [49]: 7.8%
inhibition at 10 µM [50]: 21%
Immobility in the rat forced swimming test compared to vehicle ([51]; 10 mg/kg p.o.): significantly reduced
Immobility in the rat forced swimming test compared to vehicle ([51]; 15 mg/kg p.o.): significantly reduced
Reduction of immobility compared to control ([51]; 25 mg/kg PO, forced swimming test in rats): greater than 90%
Immobility in the rat forced swimming test compared to vehicle ([51]; 25 mg/kg p.o.): marked reduction of immobility
Locomotor activity, distance travelled vs vehicle [52]: not significantly different from vehicle
Freezing behavior during the extinction retention session (SPS-induced deficit) [1]: froze significantly less
Freezing behavior during the extinction session (SPS-induced deficit) [1]: froze less
Shock reactivity during acquisition compared to the control group [1]: no effect
Oral absorption and brain penetration [53]: gets absorbed orally and penetrates into the brain well
Inhibition of the hERG channel (in words) ([54]; Thallium flux assay): almost no inhibition
Hill Slope ([54]; Tl+ flux assay, inhibition of hERG channel): 1.471 ± 0.23

COc1cc(N)c(Cl)cc1C(=O)NC1CCN(CCCOc2ccc(F)cc2)CC1OC (stereo not shown) [Cisapride, reference compound]
Hill Slope ([54]; human): 1.01 ± 0.07
